Screening results deposited in PubChem BioAssay by Johns Hopkins Ion Channel Center.
An excerpt weighted towards active compounds, which were near 2.9% of everything screened.
Kir21 inh: Kir2.1 (mouse) channel inhibition | HEK293-Kir2.1, FluxOR thallium flux fluorescence; hits give low values | hit rate 0.85% among 310,000 | B-score at 10 µM | P35561 | AID 1672;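 active = fluorescence ratio B-score at or below minus 3 SD of library scores, with starting-brightness B-score within 2 SD, cut at about -4.2 in these data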;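 note: channel flux triggered by added potassium and thallium sulfate stimulus; B-score of peak minus minimum fluorescence over baseline after thallium stimulus; more negative B-score means stronger Kir2.1 block with less thallium influx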
TRPC4 agonist: activators of mouse TRPC4 channel; hit rate 0.49% among 310,000; HEK293 TRPC4beta/mu-opioid, Fluo4 calcium fluorescence; hits give high values; B-score at 10 µM;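 active = B-score above 5 SD of library B-scores, and initial fluorescence ratio not above library mean plus 5 SD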;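 note: positive B-score marks a calcium rise read as TRPC4 activation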
Target sequence (Q9QUQ5 whole entry, looked up): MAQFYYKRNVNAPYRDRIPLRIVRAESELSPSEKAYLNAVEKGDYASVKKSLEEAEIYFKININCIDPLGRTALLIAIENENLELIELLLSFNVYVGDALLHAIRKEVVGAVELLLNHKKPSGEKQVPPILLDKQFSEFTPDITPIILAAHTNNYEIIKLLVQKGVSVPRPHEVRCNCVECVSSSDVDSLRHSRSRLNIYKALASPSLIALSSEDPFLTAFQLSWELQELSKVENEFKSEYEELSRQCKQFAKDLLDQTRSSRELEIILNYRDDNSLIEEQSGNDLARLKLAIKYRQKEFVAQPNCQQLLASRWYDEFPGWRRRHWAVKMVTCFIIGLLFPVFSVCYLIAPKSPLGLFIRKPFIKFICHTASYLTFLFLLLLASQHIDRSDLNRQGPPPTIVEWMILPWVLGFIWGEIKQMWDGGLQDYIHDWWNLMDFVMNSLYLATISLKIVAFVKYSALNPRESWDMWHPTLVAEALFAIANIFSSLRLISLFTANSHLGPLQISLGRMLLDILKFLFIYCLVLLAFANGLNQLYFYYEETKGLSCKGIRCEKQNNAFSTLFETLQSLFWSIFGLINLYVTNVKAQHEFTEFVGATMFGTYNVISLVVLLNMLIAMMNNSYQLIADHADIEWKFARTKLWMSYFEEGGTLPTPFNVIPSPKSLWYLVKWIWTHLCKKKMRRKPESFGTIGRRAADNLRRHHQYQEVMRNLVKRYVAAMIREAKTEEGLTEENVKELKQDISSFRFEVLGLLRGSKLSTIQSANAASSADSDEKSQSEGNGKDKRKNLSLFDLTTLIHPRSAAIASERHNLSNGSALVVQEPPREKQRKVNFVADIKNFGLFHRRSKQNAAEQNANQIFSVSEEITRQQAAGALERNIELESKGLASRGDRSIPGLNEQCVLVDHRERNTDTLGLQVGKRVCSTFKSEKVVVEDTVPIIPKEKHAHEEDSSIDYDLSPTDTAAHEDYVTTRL
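Technique: kinetic Fluo4 calcium fluorescence; Test system: TRPC4beta and mu-opioid receptor HEK293 stable cells; Measure: B-scored integrated calcium fluorescence ratio; Benchmarks: low control buffer alone, high control maximal DAMGO; Schedule: 45 min room-temperature Fluo4 loading, 110 s read.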
TRPC6 activator: activates the mouse TRPC6 cation channel; hit rate 0.13% among 310,000; B-score at 10 µM; AID 2550; HEK293-TRPC6 membrane potential dye fluorescence; hits give high values;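 active = B-score of the integrated fluorescence ratio above library mean plus 3 SD, and starting fluorescence ratio within library mean plus 5 SD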;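 note: higher score means more depolarization so channel activation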
TRPC4 PAM: TRPC4 (mouse) allosteric potentiation; hit rate 0.42% among 310,000; HEK293 TRPC4beta/mu-opioid, DAMGO EC20, Fluo-4 Ca2+ flux; hits give high values; Q9QUQ5; AID 2227; B-score at 10 µM;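 active = B-score of calcium response area above 5 SD of library B-scores, with initial fluorescence ratio within 5 SD of library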;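 note: B-score of integrated fluorescence ratio over time as area under calcium response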
TRPC4 inh: TRPC4 (mouse) channel inhibition; Q9QUQ5; HEK293 TRPC4beta/mu-opioid, DAMGO-evoked Fluo4 calcium flux; hits give low values; B-score at 10 µM; hit rate 0.39% among 300,000; AID 2247;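 active = B-score over 3 SD under the library average, no early fluorescence shift, positive overall ratio signal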
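System: stable TRPC4beta/mu-opioid receptor HEK293 cells; Dosing: single-point compound dosing; Measured by: Fluo4 Ca2+ flux fluorescence; Read-out basis: per-well B score of integrated baseline-normalized Fluo4 ratio.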
TRPC6 inh: blocks the mouse TRPC6 cation channel; hit rate 1.1% among 310,000; Q61143; HEK293-TRPC6, membrane potential dye, ACh-evoked depolarization; hits give low values; B-score at 10 µM; AID 2553;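 active = B-score under library mean minus 3 SD, initial fluorescence not abnormally high, positive integrated signal ratio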;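 note: B-score derived from integrated fluorescence ratio over the kinetic read; more negative B-score means stronger inhibition of depolarization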
* = called active by the depositor; i = inactive; · = not tested or not shown.

SMILES | Kir21 inh | TRPC4 agonist | TRPC6 activator | TRPC4 PAM | TRPC4 inh | TRPC6 inh
CN(C)c1ccc(/C=C/C(=O)c2cccc(Br)c2)cc1 | -11 | 99* | i | 18* | i | i
OC(COc1ccccc1)CN1C2=NCCCN2c2ccccc21 (configuration not stated) | 0.35 | i | i | i | -5* | i
CCCS(=O)(=O)c1c(S(=O)(=O)CCC)c2ccc(C(N)=O)cn2c1C(=O)c1ccc(F)cc1 | 0.5 | i | i | i | i | i
Cc1cccc(OCCCn2c(CCNC(=O)C(C)C)nc3ccccc32)c1 | -0.22 | i | i | i | i | i
CC1(C)NC(=O)N(CCCCOc2ccc3ccccc3c2Cl)C1=O | 2 | i | i | i | i | i
COC(=O)C1=C(C)N(Cc2ccccc2)C(=NCc2cc(OC)c(OC)c(OC)c2)N[C@H]1c1ccccc1 | -4 | i | i | i | i | i
COc1ccc2c(Cl)c(-c3nnc(SCC(=O)c4ccccc4)n3C)sc2c1 | 0.91 | 104* | i | i | i | i
Cc1cc2c(=O)n(C)c(SCC(=O)NC3CCCC3)nc2s1 | 1.7 | i | i | i | i | i
CCOC(=O)C1(CC2CC2)CCN(Cc2cn[nH]c2-c2ccccc2)CC1 | -2.3 | 48* | i | i | -8* | i
CCc1ccc(NC(=O)COc2ccc3c(c2)OCO3)cc1 | -0.38 | i | i | i | i | i
O=C(c1ccc([N+](=O)[O-])cc1)N1CCN(c2ncc(Br)cn2)CC1 | -0.02 | 219* | i | i | i | i
COc1ccc(N2CC(C(=O)NC3CCCCC3)CC2=O)cc1 (configuration not stated) | 2 | i | i | i | i | i
Cc1ccc[n+](Cc2ccc([N+](=O)[O-])cc2)c1 | 0.25 | i | i | i | i | i
COc1ccc(-c2nn(C)c3sc(C(=O)NCCN(C)C)cc23)cc1OC | 1.1 | i | i | i | i | i
CC(C)Cc1ccc(C(C)C(=O)Nc2ccc(O)cc2)cc1 (configuration not stated) | -0.47 | 52* | i | i | i | i
CCCCN1C2=NCCCN2c2cc(C)c(C)cc21 | -0.55 | i | i | i | -7* | i
COc1cccc(NC(=O)CCC(=O)N2CC(C)Oc3ccc(C)cc32)c1 (configuration not stated) | 0.84 | i | i | i | -7* | i
O=[N+]([O-])c1ccc(N2CCOCC2)nc1 | -1.1 | i | i | i | i | i
COCCC(=O)N1CCC(Oc2ccc(C(=O)NCc3csc(C)n3)cc2)CC1 | 2.3 | i | i | i | i | i
O=C(c1cccc(S(=O)(=O)N2CCN(c3ccccc3)CC2)c1)N1CCCCCCC1 | -1.7 | i | i | i | i | i
N#Cc1ccc(N2CCCNCC2)nc1 | 0.04 | 44* | i | i | i | i
Oc1cccc(C(O)CNCc2ccc(-c3ccccc3)cc2)c1 (configuration not stated) | -7.8* | i | i | i | i | i
CCn1c(=O)c2cc(C(=O)N(C)c3cc(C)ccc3OC)sc2c2ccccc21 | -0.93 | i | i | i | -6* | i
CSCCC(NS(=O)(=O)c1ccc(C)cc1)C(=O)N1CCN(C(c2ccccc2)c2ccccc2)CC1 (configuration not stated) | 0.18 | i | i | i | i | i
O=C(Nc1ccc(S(=O)(=O)N2CCCC2)cc1)c1ccc(CN2CCc3ccccc3C2)cc1 | 0.12 | i | i | i | i | i
SMILES | Kir21 inh | TRPC4 agonist | TRPC6 activator | TRPC4 PAM | TRPC4 inh | TRPC6 inh
COc1ccc(-c2cc(C)no2)cc1S(=O)(=O)NCCCN(C)Cc1ccccc1 | -2.3 | i | i | 14* | i | i
CCCCCCCCCCCC(=O)NC(C(=O)O)C(O)c1ccccc1 (configuration not stated) | -0.05 | i | i | i | -6* | i
CC(NC(=O)Cc1cccs1)C(c1cccs1)N1CCN(c2ccccc2)CC1 (configuration not stated) | 0 | i | i | i | i | i
CCOC(=O)c1c(CSc2ccccc2)n(C)c2ccc(O)c(CN3CCN(C)CC3)c12 | -4.9* | i | i | i | i | i
CCC(C(=O)Nc1ccccc1)c1ccccc1 (configuration not stated) | -0.73 | i | i | i | i | i
CC(C)c1ccc(OCC(O)CNC(C)c2ccccc2)cc1 (configuration not stated) | -6* | i | i | i | i | i
COC(=O)CN(c1ccc2c(c1)OCO2)S(=O)(=O)c1c(C)[nH]c(=O)[nH]c1=O | 1 | i | i | i | i | i
CCOc1ccc(C(=O)NC(=S)Nc2ccc(N3CCCCC3)cc2)cc1[N+](=O)[O-] | 0.16 | i | i | i | i | i
CCOc1cc(/C=C/c2nc3cc(C)c(C)cc3s2)ccc1OCC(=O)N1CCOCC1 | 0.35 | i | i | i | i | i
CC(C)c1cccc(OCCCCN(C)C)c1 | -0.04 | i | i | 17* | i | i
CN(CCc1ccccn1)C(=O)Nc1ccc(F)cc1 | -1.7 | 63* | i | i | i | i
Cc1ccc(C(OCC(O)CNCc2ccc(F)cc2)c2ccccc2)cc1 (configuration not stated) | -12* | i | i | i | i | i
CC1CCC(C(C)C)C(OC(=O)C[n+]2cc(-c3ccc(Cl)cc3)n3c2CCCCC3)C1 (configuration not stated) | -8.6* | i | i | i | i | i
O=C(c1cnc2ccccn2c1=O)N1CCCc2ccccc21 | 1.9 | i | i | i | i | i
NC(=O)N=Nc1c(O)[nH]c2c(Br)cc(Br)cc12 | -0.82 | i | i | 11* | i | i
C/C(=N\NC(=O)CSc1nc(C)cc(C)n1)c1cccc([N+](=O)[O-])c1 | 0.65 | i | i | i | i | i
Cc1cccc(C)c1NC(=O)C(NC=O)c1ccccc1 (configuration not stated) | 0.01 | i | i | i | i | i
CCCn1c(=O)c2ccccc2n2c(SCCOc3ccc(C)cc3)nnc12 | -3.5 | i | i | i | -6* | i
O=C(/C=C/c1ccco1)NCCCN1CCN(CCCNC(=O)/C=C/c2ccco2)CC1 | 0.04 | i | i | i | i | i
CN(C)CCCC1Sc2ccccc2Sc2ccccc21 (configuration not stated) | -4.8* | i | i | i | i | i
